ChEMBL document CHEMBL1122813, “Synthesis and antibacterial activity of 2-[(methoxycarbonyl)methylene]cephalosporins” (1984)
Converted amounts (≈) assume the structure as drawn.

How the values were obtained:
Escherichia coli [1] = test: In vitro antibacterial activity against Escherichia coli strain 15119; type: functional
Summary of the method: (§1)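 MIC by serial twofold dilution of compound in Mueller-Hinton agar. The agar surface or broth was inoculated with a suitably diluted 18-24-h broth culture, then incubated at 37 °C for 17 h. MIC was read as the lowest concentration inhibiting visible growth.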

Staphylococcus aureus [2] = test: In vitro antibacterial activity against Staphylococcus aureus strain 9537 + 50% serum; type: functional
Summary of the method: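 Serial twofold dilution MIC with 50% human serum present. Mueller-Hinton agar or broth was inoculated with a suitably diluted 18-24-h broth culture and incubated at 37 °C for 17 h. The endpoint was the lowest concentration that stopped visible growth.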

Klebsiella pneumoniae [3] = test: In vitro antibacterial activity against Klebsiella pneumoniae strain 15130; type: functional; summary of the method: as §1
Proteus mirabilis [4] = test: In vitro antibacterial activity against Proteus mirabilis strain 9900; type: functional; summary of the method: as §1
Escherichia coli [5] = test: In vitro antibacterial activity against Escherichia coli strain 20341; type: functional; summary of the method: as §1
Streptococcus pyogenes = test: In vitro antibacterial activity against Streptococcus pyogenes strain 9604; type: functional; summary of the method: as §1
Staphylococcus aureus [6] = test: In vitro antibacterial activity against Staphylococcus aureus strain 9606 (Penicillin resistant); type: functional
Summary of the method: (§2)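 MIC by serial twofold dilution in Mueller-Hinton agar. Agar surface or broth inoculated with a suitably diluted 18-24-h broth culture. Plates and broth tubes incubated at 37 °C for 17 h. MIC taken as the lowest concentration that inhibited visible growth.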

Morganella morganii = test: In vitro antibacterial activity against Morganella morganii strain 15153; type: functional; summary of the method: as §1
Klebsiella pneumoniae [7] = test: In vitro antibacterial activity against Klebsiella pneumoniae strain 20468; type: functional; summary of the method: as §1
Proteus mirabilis [8] = test: In vitro antibacterial activity against Proteus mirabilis strain 9716; type: functional; summary of the method: as §1
Streptococcus pneumoniae = test: In vitro antibacterial activity against Streptococcus pneumoniae strain 9585; type: functional; summary of the method: as §1
Enterobacter cloacae [9] = test: In vitro antibacterial activity against Enterobacter cloacae strain 9659; type: functional; summary of the method: as §1
Enterobacter cloacae [10] = test: In vitro antibacterial activity against Enterobacter cloacae strain 9656; type: functional; summary of the method: as §1
Serratia marcescens = test: In vitro antibacterial activity against Serratia marcescens strain 20019; type: functional; summary of the method: as §1
Enterococcus faecalis = test: In vitro antibacterial activity against Streptococcus faecalis strain 20688; type: functional; summary of the method: as §1
Staphylococcus aureus [11] = test: In vitro antibacterial activity against Staphylococcus aureus strain 9537; type: functional; summary of the method: as §2
Providencia rettgeri [12] = test: In vitro antibacterial activity against Providencia rettgeri strain 21203; type: functional; summary of the method: as §1
Providencia rettgeri [13] = test: In vitro antibacterial activity against Providencia rettgeri strain 21203

| Structure (SMILES) | MIC (Escherichia coli [1]) [µg/mL] | MIC (Staphylococcus aureus [2]) [µg/mL] | MIC (Klebsiella pneumoniae [3]) [µg/mL] | MIC (Proteus mirabilis [4]) [µg/mL] | MIC (Escherichia coli [5]) [µg/mL] | MIC (Streptococcus pyogenes) [µg/mL] | MIC (Staphylococcus aureus [6]) [µg/mL] | MIC (Morganella morganii) [µg/mL] | MIC (Klebsiella pneumoniae [7]) [µg/mL] | MIC (Proteus mirabilis [8]) [µg/mL] | MIC (Streptococcus pneumoniae) [µg/mL] | MIC (Enterobacter cloacae [9]) [µg/mL] | MIC (Enterobacter cloacae [10]) [µg/mL] | MIC (Serratia marcescens) [µg/mL] | MIC (Enterococcus faecalis) [µg/mL] | MIC (Staphylococcus aureus [11]) [µg/mL] | MIC (Providencia rettgeri [12]) [µg/mL] | MIC (Providencia rettgeri [13]) [µg/mL] |
| --- | --- | --- | --- | --- | --- | --- | --- | --- | --- | --- | --- | --- | --- | --- | --- | --- | --- | --- |
| CO/N=C(/C(=O)NC1C(=O)N2C(C(=O)O)=C(C)/C(=C/C(=O)OC)SC12)c1csc(N)n1.O=C(O)C(F)(F)F (stereo unspecified) | 2 | 125 | 16 | 2 | 2 | 0.016 | 4 | > 125 | 32 | 16 | 0.016 | > 125 | > 125 | > 125 | 63 | 2 | 32 | – |
| COC(=O)/C=C1\SC2C(NC(=O)C(N)c3ccccc3)C(=O)N2C(C(=O)O)=C1C.O=C(O)C(F)(F)F (stereo unspecified) | > 125 | 32 | > 125 | > 125 | > 125 | 0.025 | > 125 | > 125 | > 125 | > 125 | 0.13 | > 125 | > 125 | > 125 | 63 | 1 | > 125 | – |
| CO/N=C(/C(=O)NC1C(=O)N2C(C(=O)O)=C(C)/C(=C/C(=O)OC)SC12)c1ccco1 (stereo unspecified) | 16 (≈ 36.7 µM) | 63 | 16 (≈ 36.7 µM) | 4 (≈ 9.19 µM) | 63 (≈ 145 µM) | 0.25 (≈ 0.574 µM) | 4 (≈ 9.19 µM) | 63 (≈ 145 µM) | > 125 | 4 (≈ 9.19 µM) | 0.25 (≈ 0.574 µM) | > 125 | 63 (≈ 145 µM) | > 125 | 32 (≈ 73.5 µM) | 2 (≈ 4.59 µM) | 32 (≈ 73.5 µM) | – |
| COC(=O)/C=C1\SC2C(NC(=O)C(O)c3ccccc3)C(=O)N2C(C(=O)O)=C1C (stereo unspecified) | > 125 | 32 | > 125 | 63 (≈ 151 µM) | > 125 | 0.25 (≈ 0.597 µM) | > 125 | > 125 | > 125 | > 125 | 0.25 (≈ 0.597 µM) | > 125 | > 125 | > 125 | 16 (≈ 38.2 µM) | 0.5 (≈ 1.19 µM) | > 125 | – |
| COC(=O)/C=C1\SC2C(NC(=O)Cc3cccs3)C(=O)N2C(C(=O)O)=C1COC(C)=O (stereo unspecified) | 125 (≈ 268 µM) | 63 | > 125 | 125 (≈ 268 µM) | > 125 | 0.5 (≈ 1.07 µM) | 2 (≈ 4.29 µM) | > 125 | 63 (≈ 135 µM) | 125 (≈ 268 µM) | 0.13 (≈ 0.279 µM) | > 125 | > 125 | > 125 | 4 (≈ 8.57 µM) | 2 (≈ 4.29 µM) | > 125 | – |
| COC(=O)/C=C1\SC2C(NC(=O)Cc3cccs3)C(=O)N2C(C(=O)O)=C1C (stereo unspecified) | 63 (≈ 154 µM) | 63 | 125 (≈ 306 µM) | 16 (≈ 39.2 µM) | 125 (≈ 306 µM) | 2 (≈ 4.9 µM) | 2 (≈ 4.9 µM) | 125 (≈ 306 µM) | > 125 | 32 (≈ 78.3 µM) | 0.25 (≈ 0.612 µM) | > 125 | > 125 | > 125 | 2 (≈ 4.9 µM) | 0.13 (≈ 0.318 µM) | 63 (≈ 154 µM) | – |
| COC(=O)/C=C1/SC2C(NC(=O)Cc3cccs3)C(=O)N2C(C(=O)O)=C1C (stereo unspecified) | 125 (≈ 306 µM) | 63 | > 125 | 32 (≈ 78.3 µM) | 125 (≈ 306 µM) | 2 (≈ 4.9 µM) | 1 (≈ 2.45 µM) | 16 (≈ 39.2 µM) | > 125 | 4 (≈ 9.79 µM) | 0.5 (≈ 1.22 µM) | > 125 | > 125 | 4 (≈ 9.79 µM) | 8 (≈ 19.6 µM) | 0.06 (≈ 0.147 µM) | 4 (≈ 9.79 µM) | – |
| CC(=O)OCC1=C(C(=O)O)N2C(=O)[C@@H](NC(=O)Cc3cccs3)[C@H]2SC1 [CEPHALOTHIN] | 16 (≈ 40.4 µM) | 2 | 16 (≈ 40.4 µM) | 1 (≈ 2.52 µM) | 32 (≈ 80.7 µM) | 0.06 (≈ 0.151 µM) | 0.5 (≈ 1.26 µM) | > 125 | > 125 | 8 (≈ 20.2 µM) | 0.03 (≈ 0.0757 µM) | > 125 | > 125 | > 125 | 32 (≈ 80.7 µM) | 0.06 (≈ 0.151 µM) | – | 63 (≈ 159 µM) |
